# Data published in article PMC3163154 (Molecular pharmaceutics, 2011).
# pIC50: −log10 of the molar value.
# Experiments:
# [1] = test system: androgen response element (ARE-LUC) reporter in LNCaP cells; assay: Androgen induced gene expression assay; format: cell-based; details: R1881 1.0 nM, 24 hours, compared with TGX-221
# Summary of the method: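 LNCaP cells in 6-well plates were transfected the next day with 1.0 μg ARE-LUC plasmid using Lipofectamine. After 24 h, medium was changed to RPMI-1640 with 2% FBS and 1.0 nM R1881, test compound was added, and cells were incubated 24 h. Cells were PBS-washed and lysed, and luciferase activity was normalised to BCA total protein. Mean ± SD, n=3.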
# LNCaP cells [2] = assay: Cytotoxicity assay; format: cell-based; details: read-out: IC50 in LNCaP cells; LNCaP (PTEN-null), 72 hours, MTT assay
# DU145 cells = assay: Cytotoxicity assay; format: cell-based; details: read-out: IC50 in DU145 cells; DU145 (PTEN-wild), 72 hours, MTT assay
# Summary of the method: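 DU145 cells were seeded at 3×10³ cells/well, a lower density than LNCaP owing to fast growth. After 24 h, test compound was added and cells were incubated 72 h at 37°C. Relative cell number was measured by MTT. IC50 was obtained by fitting a concentration-response curve.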
# LNCaP cells [3] = assay: Androgen induced proliferation assay; format: cell-based; details: R1881-containing serum-free medium, 3 days, compared with TGX-221
# Summary of the method: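 LNCaP cells were seeded 12 h before assay. Medium was switched to serum-free medium containing 1 nM R1881 (synthetic androgen), then test compound was added. After 72 h incubation, proliferation was read by Alamar Blue assay. Mean ± SD, n=3.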
# LNCaP cells [4] = assay: Cellular uptake study; format: cell-based; details: 0.5 μM, 1 hour incubation
# LNCaP cells [5] = assay: In vitro competitive receptor binding assay; format: cell-based; details: pre-incubation with Ac-KCCYSL 1 hour, then KCC-TGX 30 minutes
# Summary of the method: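 LNCaP cells were plated at 2×10⁴ cells/well for 12 h and PBS-washed. They were pre-incubated 1 h at 37°C with the HER2-targeting peptide at the indicated concentrations, then exposed to test conjugate for 30 min. Cells were washed, freeze-thaw lysed, NaOH-hydrolysed 1 h to release parent drug, and extracted with ethyl acetate using an internal standard. Drug was quantified by LC-MS/MS and normalised to BCA protein. n=3.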
# LNCaP cells [6] = assay: Immunostaining of LNCaP cells with biotinylated peptides; format: binding
# Summary of the method: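 LNCaP cells were fixed in ice-cold acetone/methanol (1/1) for 10 min and blocked with 1% BSA for 1 h. Biotinylated peptide was applied for 1 h in TBST (0.1% Tween-20, 0.1 M Tris-Cl, pH 7.4). After washing, streptavidin-FITC was added for 20 min and nuclei were counterstained. Cells were imaged by fluorescence microscopy at 200x.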
# PI3Kβ = details: selectivity; cited from earlier work
molecule,measurement,setting,value
Cc1cc(C(C)N(CCO)c2ccccc2)c2nc(N3CCOCC3)cc(=O)n2c1 (stereo not shown) [TGX-D1],inhibition of androgen-induced gene expression,[1],comparable effects
same,pIC50,LNCaP cells [2],5.57
same,pIC50,DU145 cells,< 4.00
same,inhibition of androgen-induced cell proliferation,LNCaP cells [3],comparable effects
same,cellular uptake in LNCaP cells,LNCaP cells [4],low uptake
Ac-KCCYSL,uptake by LNCaP cells after pre-incubation with the HER2-specific ligand,LNCaP cells [5],significantly inhibited
KCCYSL,binding on LNCaP cells (streptavidin-FITC staining),"LNCaP cells [6]; C-terminus biotinylated peptide, 10 μM",high-affinity binding
DPRATPGSK,fluorescence on LNCaP cells (streptavidin-FITC staining),"LNCaP cells [6]; control peptide, concentration increased to 100 μM (data not shown)",No significant fluorescence
Cc1cc(C(C)Nc2ccccc2)c2nc(N3CCOCC3)cc(=O)n2c1 (stereo not shown) [TGX-221],pIC50,LNCaP cells [2],5.97
same,pIC50,DU145 cells,< 4.00
same,inhibition effect on PI3Kβ over PI3Kα,PI3Kβ,about 1000 fold
same,inhibition effect on PI3Kβ over PI3Kγ,PI3Kβ,about 1000 fold
same,inhibition effect on PI3Kβ over PI3Kδ,PI3Kβ,~20 fold
